{"source": "ChEMBL document CHEMBL4477178", "about": "“Biflorin, Isolated from the Flower Buds of Syzygium aromaticum L., Suppresses LPS-Induced Inflammatory Mediators via STAT1 Inactivation in Macrophages and Protects Mice from Endotoxin Shock” (J Nat Prod, 2016)", "key": {"RAW264.7 [1]": {"system": "RAW264.7", "assay": "Antiinflammatory activity in mouse RAW264.7 cells assessed as inhibition of LPS-induced nitric oxide production preincubated for 1 hr followed by LPS challenge for 24 hrs by Griess assay", "type": "functional, cell-based", "summary_of_the_method": "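RAW 264.7 cells plated at 2 × 10^5 cells/mL and incubated overnight. Compound given at 15, 30 or 60 μM for 1 h, then LPS 10 ng/mL for 24 h. Nitrite in the medium measured by Griess reagent (10 min, room temperature, A540) against a NaNO2 standard. L-NIL 20 μM as positive control; IC50 derived; three independent experiments.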"}, "RAW264.7 [2]": {"system": "RAW264.7", "assay": "Antiinflammatory activity in mouse RAW264.7 cells assessed as inhibition of LPS-induced PGE2 production preincubated for 1 hr followed by LPS challenge for 24 hrs by ELISA method", "type": "functional, cell-based", "summary_of_the_method": "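RAW 264.7 cells in DMEM with 10% FBS, plated at 2 × 10^5 cells/mL and incubated overnight. Pretreated with compound (15, 30 or 60 μM) for 1 h, then LPS 10 ng/mL for 24 h. PGE2 measured by competitive colorimetric ELISA, TNF-α and IL-6 by ELISA, in diluted medium. NS-398 3 μM as positive control for PGE2. Mean ± SD, three independent experiments; IC50 given for PGE2.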"}, "Rattus norvegicus [3]": {"system": "Rattus norvegicus", "assay": "Antiinflammatory activity in Sprague-Dawley rat assessed as inhibition of croton oil-induced ear edema at 100 mg/kg, po administered 1 hr before croton oil challenge measured after 3 hrs post challenge", "type": "functional", "summary_of_the_method": "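Croton-oil ear edema in male SD rats: ibuprofen 100 mg/kg p.o. given as reference. Croton oil (5% in 100 μL acetone) applied to the right ear, acetone to the left. Thickness of 6 mm ear punches measured 3 h after application; seven rats per group.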"}, "Rattus norvegicus [4]": {"system": "Rattus norvegicus", "assay": "Antiinflammatory activity in Sprague-Dawley rat assessed as reduction in carrageenan induced paw edema at 100 mg/kg, po administered 1 hr before carrageenan challenge measured at 3 hrs post challenge", "type": "functional", "summary_of_the_method": "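Carrageenan paw edema in SD rats: ibuprofen 100 mg/kg p.o. as reference. Carrageenan (1% in saline, 0.1 mL) injected into the right hind paw. Volume measured by plethysmometer at 1, 3 and 5 h; seven rats per group.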"}}}
{"molecule": "Cc1cc(=O)c2c(O)cc(O)c([C@@H]3O[C@H](CO)[C@@H](O)[C@H](O)[C@H]3O)c2o1", "values": [{"measurement": "IC50", "setting": "RAW264.7 [1]", "result": "> 60", "unit": "µM"}, {"measurement": "IC50", "setting": "RAW264.7 [2]", "result": 46, "unit": "µM"}]}
{"molecule": "CC(C)Cc1ccc(C(C)C(=O)O)cc1", "note": "(centres undefined) [IBUPROFEN]", "values": [{"measurement": "inhibition in vivo at 100 mg/kg", "setting": "Rattus norvegicus [3]", "result": 78.2, "unit": "%"}, {"measurement": "inhibition in vivo at 100 mg/kg", "setting": "Rattus norvegicus [4]", "result": 68, "unit": "%"}]}
